ChEMBL document CHEMBL1143844, “Biochemical studies on the mechanism of human immunodeficiency virus type 1 reverse transcriptase resistance to 1-(beta-D-dioxolane)thymine triphosphate” (Antimicrob Agents Chemother, 2007)

How the values were obtained:
[1] = Inhibition of HIV1 reverse transcriptase 41L/69S-SG/184V/210W/215Y mutant by heteropolymeric DNA polymerase assay; parameters: species or system Human immunodeficiency virus 1
Outline: (§1)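 Purified p66/p51 HIV-1 RT, or p66 homodimer for 65R, at 30–100 pM (about 1.5–4.5 mU/well). Plate-bound 18-mer DNA primer on a 50-base 5′-A12-(GTCA)5-3′ DNA template. dATP, dGTP, dCTP and BrdUTP at 1.0 μM each, no ATP. Buffer: HEPES 50 mM pH 7.3, 10 mM MgCl2. Incubation 180 min at 33°C, NaOH dehybridization, anti-BrdU-AP tracer, A405. IC50 from seven inhibitor concentrations, at least two experiments in duplicate.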

[2] = Inhibition of HIV1 reverse transcriptase 41L/67N/70R/184V/210W/215Y mutant by heteropolymeric DNA polymerase assay; parameters: species or system Human immunodeficiency virus 1; outline: as §1
[3] = Inhibition of HIV1 reverse transcriptase 184V mutant in presence of 5 mM ATP by heteropolymeric DNA polymerase assay; parameters: species or system Human immunodeficiency virus 1
Outline: (§2)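 Heteropolymeric DNA polymerase assay with ATP added at 5 mM. Purified HIV-1 RT at 30–100 pM acts on a plate-bound DNA primer with a 5′-A12-(GTCA)5-3′ template. dATP, dGTP, dCTP and BrdUTP at 1.0 μM each. Incubation 180 min at 33°C. BrdUMP incorporation read via anti-BrdU-AP at 405 nm after NaOH dehybridization. IC50 from seven inhibitor concentrations, at least two experiments in duplicate.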

[4] = Inhibition of HIV1 reverse transcriptase 75I/77L/116Y/151M/184V mutant in presence of 5 mM ATP by heteropolymeric DNA polymerase assay; parameters: species or system Human immunodeficiency virus 1; outline: as §2
[5] = Inhibition of HIV1 reverse transcriptase 184V mutant by heteropolymeric DNA polymerase assay; parameters: species or system Human immunodeficiency virus 1; outline: as §1
[6] = Inhibition of HIV1 LAI reverse transcriptase 65R mutant in presence of 5 mM ATP by heteropolymeric DNA polymerase assay; parameters: species or system Human immunodeficiency virus 1; outline: as §2
[7] = molecular target: T1, Human immunodeficiency virus type 1 reverse transcriptase (Human immunodeficiency virus 1, UniProt Q72547); test: Inhibition of HIV1 LAI reverse transcriptase wild type in presence of 5 mM ATP by heteropolymeric DNA polymerase assay
Outline: (§3)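 Heteropolymeric DNA assay with 5 mM ATP added: immobilized 18-mer primer, 5′-A12-(GTCA)5 50-mer template, dATP/dGTP/dCTP/BrdUTP at 1.0 μM each, HEPES 50 mM pH 7.3, MgCl2 10 mM. RT 30–100 pM, incubated at 33°C for 180 min. NaOH strand separation, then anti-BrdU-AP detection at 405 nm. IC50 fitted from seven inhibitor concentrations; two to four runs in duplicate.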

[8] = Inhibition of HIV1 reverse transcriptase 75I/77L/116Y/151M mutant by heteropolymeric DNA polymerase assay; parameters: species or system Human immunodeficiency virus 1; outline: as §1
[9] = Inhibition of HIV1 reverse transcriptase 75I/77L/116Y/151M/184V mutant by heteropolymeric DNA polymerase assay; parameters: species or system Human immunodeficiency virus 1; outline: as §1
[10] = molecular target: T1, Human immunodeficiency virus type 1 reverse transcriptase; test: Inhibition of HIV1 pNL4-3 reverse transcriptase wild type pNL4-3 in presence of 5 mM ATP by heteropolymeric DNA polymerase assay; outline: as §3
[11] = Inhibition of HIV1 pNL4-3 reverse transcriptase 115F mutant in presence of 5 mM ATP by heteropolymeric DNA polymerase assay; parameters: species or system Human immunodeficiency virus 1; outline: as §2
[12] = Inhibition of HIV1 reverse transcriptase 75I/77L/116Y/151M mutant in presence of 5 mM ATP by heteropolymeric DNA polymerase assay; parameters: species or system Human immunodeficiency virus 1; outline: as §2
[13] = Inhibition of HIV1 pNL4-3 reverse transcriptase 115F mutant by heteropolymeric DNA polymerase assay; parameters: species or system Human immunodeficiency virus 1; outline: as §1
[14] = Inhibition of HIV1 reverse transcriptase 41L/69S-SG/184V/210W/215Y mutant in presence of 5 mM ATP by heteropolymeric DNA polymerase assay; parameters: species or system Human immunodeficiency virus 1; outline: as §2
[15] = Inhibition of HIV1 reverse transcriptase wild type HXB2(a) in presence of 5 mM ATP by heteropolymeric DNA polymerase assay; parameters: species or system Human immunodeficiency virus 1; outline: as §3
[16] = molecular target: T1, Human immunodeficiency virus type 1 reverse transcriptase; test: Inhibition of HIV1 LAI reverse transcriptase wild type LAI by heteropolymeric DNA polymerase assay
Outline: (§4)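 Heteropolymeric assay without ATP: plate-bound 18-mer DNA primer (~110 nM) with 50-mer 5′-A12-(GTCA)5 template (190 nM). dATP, dGTP, dCTP and BrdUTP at 1.0 μM each, in HEPES 50 mM pH 7.3, MgCl2 10 mM. RT 30–100 pM, 33°C for 180 min, then NaOH dehybridization and anti-BrdU-AP tracer read at 405 nm. IC50 from seven triphosphate concentrations; two to four runs in duplicate.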

[17] = molecular target: T1, Human immunodeficiency virus type 1 reverse transcriptase; test: Inhibition of HIV1 pNL4-3 reverse transcriptase wild type pNL4-3 by heteropolymeric DNA polymerase assay; outline: as §4
[18] = Inhibition of HIV1 reverse transcriptase 41L/69S-SG/210W/215Y mutant by heteropolymeric DNA polymerase assay; parameters: species or system Human immunodeficiency virus 1; outline: as §1
[19] = Inhibition of HIV1 reverse transcriptase 41L/69S-SG/210W/215Y mutant in presence of 5 mM ATP by heteropolymeric DNA polymerase assay; parameters: species or system Human immunodeficiency virus 1; outline: as §2
[20] = Inhibition of HIV1 reverse transcriptase 41L/67N/70R/210W/215Y mutant by heteropolymeric DNA polymerase assay; parameters: species or system Human immunodeficiency virus 1; outline: as §1
[21] = Inhibition of HIV1 reverse transcriptase 41L/67N/70R/184V/210W/215Y mutant in presence of 5 mM ATP by heteropolymeric DNA polymerase assay; parameters: species or system Human immunodeficiency virus 1; outline: as §2
[22] = Inhibition of HIV1 LAI reverse transcriptase 65R mutant by heteropolymeric DNA polymerase assay; parameters: species or system Human immunodeficiency virus 1; outline: as §1
[23] = Inhibition of HIV1 reverse transcriptase wild type HXB2(a) by heteropolymeric DNA polymerase assay; parameters: species or system Human immunodeficiency virus 1; outline: as §4

Work on `Nc1nc(=O)c2ncn([C@H]3C=C[C@@H](COP(=O)(O)OP(=O)(O)OP(=O)(O)O)C3)c2[nH]1` [CARBOVIR 5'-TRIPHOSPHATE, (-)-] yielded an IC50 [1] of 3400 nM, an IC50 [2] of 2700 nM and an IC50 [3] of 8.4 µM. For the same molecule, the IC50 [4] was 18 µM, the IC50 [5] was 5500 nM and the IC50 [6] was 5.5 µM. For the same molecule, the IC50 [7] was 900 nM, the IC50 [8] was 6.6 µM and the IC50 [9] was 54 µM. For the same molecule, the IC50 [10] was 1800 nM, the IC50 [11] was 3.6 µM and the IC50 [12] was 11 µM. It also gave an IC50 [13] of 2600 nM, an IC50 [14] of 6.4 µM and an IC50 [15] of 1500 nM. The IC50 [16] was 680 nM, the IC50 [17] was 1200 nM and the IC50 [18] was 900 nM. The IC50 [19] was 5100 nM, the IC50 [20] was 900 nM and the IC50 [21] was 4500 nM. The IC50 [22] was 5000 nM and the IC50 [23] was 1100 nM.

Molecule `Nc1nc2c(ncn2[C@H]2CO[C@@H](COP(=O)(O)OP(=O)(O)OP(=O)(O)O)O2)c(=O)[nH]1` has an IC50 [1] of 140 nM, an IC50 [2] of 140 nM and an IC50 [3] of 0.2 µM. The IC50 [4] was 2.4 µM, the IC50 [5] was 200 nM and the IC50 [6] was 1.3 µM. For the same molecule, the IC50 [7] was 200 nM, the IC50 [8] was 2.5 µM and the IC50 [9] was 7.2 µM. For the same molecule, the IC50 [12] was 1.2 µM, the IC50 [14] was 0.26 µM and the IC50 [15] was 150 nM. For the same molecule, the IC50 [16] was 180 nM, the IC50 [19] was 340 nM and the IC50 [20] was 110 nM. It also gave an IC50 [21] of 190 nM, an IC50 [22] of 620 nM and an IC50 [23] of 120 nM.
